Compounds with a hit are over-represented: about 2% of the library has one in this group of screens.
zVAD death inh = inhibitors of zVAD-triggered necroptosis, primary screen, L929 cells. L929 zVAD necroptosis rescue, ATP luminescence, 24 h; with zVAD 60 µM. viability rescue, % at 10 µM. AID 1377, 2008. 220,000 tested, 0.38% active;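 active = activation, scaled between plate controls, above about 75%, limit read from the data; inactive = activation under that limit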
TNF death inh = inhibitors of TNF-alpha triggered necroptosis, primary screen, cell-based, Jurkat FADD-/-, single concentration | AID 463075, 2010 | Jurkat FADD-/- TNF necroptosis rescue, ATP luminescence, 24 h; 0 = TNF only, 100 = no-TNF cells | activation (protection from cell death), % at 10 µM | 220,000 tested, 0.068% active;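 active = activation, meaning protection from cell death, of at least 50% relative to plate controls; inactive = activation below 50%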;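 note: necroptosis triggered by 40 ng/mL TNF-alpha added together with compound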
Tb hexokinase = Trypanosoma brucei hexokinase 1 inhibitors, primary screen, biochemical, G6PDH-coupled NADH absorbance, MLSCN library | inhibition, % at 10 µM | 220,000 tested, 0.11% active | AID 1430, 2008 | hexokinase 1 [Trypanosoma brucei] | recombinant TbHK1, G6PDH-coupled NADH A340;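 active = inhibition of 50% or more in the single-dose primary screen; inactive = inhibition below 50%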
Hep lipid drop = inhibitors of hepatocyte lipid droplet formation, primary screen, imaging, high-throughput imaging, BODIPY stain | AML12 mouse hepatocytes, oleate lipid droplets | inhibition, % at 6.5 µM | 240,000 tested, 0.4% active;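 active = lipid droplet intensity inhibited by at least 50%, with more than 500 cells counted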
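Assay system: AML12 mouse liver cells | Compound: 6.5 µM single-point dosing | Schedule: Overnight exposure | Technique: Fluorescence imaging, 20x objective, two fields per well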
RBBP9 inh = human RBBP9 inhibitors, primary screen, biochemical, fluorescence polarization, FP-Rh probe, HTS | Serine hydrolase RBBP9 (Homo sapiens), O75884 | recombinant RBBP9 | inhibition, % at 7.94 µM | 220,000 tested, 0.2% active;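 active = inhibition above the campaign mean of all tested compounds plus 3 SD, cut at about 14% in these data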
Target sequence (O75884 whole entry, looked up): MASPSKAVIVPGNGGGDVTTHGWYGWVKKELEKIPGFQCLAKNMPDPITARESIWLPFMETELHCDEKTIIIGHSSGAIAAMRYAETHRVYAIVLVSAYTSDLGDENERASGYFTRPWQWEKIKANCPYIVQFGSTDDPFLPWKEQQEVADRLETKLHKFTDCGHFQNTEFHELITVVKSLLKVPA
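Material: RBBP9 protein. Amount: RBBP9 at 2.5 µM in dispensed solution, before mixing. Schedule: 30 min then 45 min, 25 °C. Medium: Tris buffer pH 8.0, NaCl, Pluronic. Measured by: fluorescence polarization. Measure: percent inhibition from mP, scaled between DMSO and no-protein wells. Replication: one well per compound.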
PfM18AAP inh = PfM18AAP inhibitors, malaria aminopeptidase, primary screen, biochemical, QFRET, recombinant enzyme. M18 aspartyl aminopeptidase (Plasmodium falciparum 3D7). H-Glu-NHMec fluorogenic cleavage. inhibition, % at 7.35 µM. 290,000 tested, 1.2% active;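 active = inhibition above the campaign mean inhibition over all tested compounds plus 3 SD, cut at about 28% in these data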
RBBP9 inh conf = human RBBP9 inhibitors, retest, confirmation, biochemical, fluorescence polarization, FP-Rh probe, triplicate | 410 tested, 36% active | shares compounds with RBBP9 inh | recombinant RBBP9 | inhibition, % at 7.94 µM;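 active = inhibition above the hit cutoff derived for the primary screen, cut at about 15% in these data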
Large screens that a line does not name were inactive (follow-up assays come after a bar, where shown).

CCCS(=O)(=O)Nc1ccc2cn[nH]c2c1	RBBP9 inh 16.6 | RBBP9 inh conf inactive
NC(=S)N/N=C/c1ccc(-c2cc(Cl)cc(Cl)c2)o1	none
Nc1c(C=C2C=CC(=O)C=C2)c(=O)nc2sc(CC(=O)N3CCCCC3)nn12	none (no result: zVAD death inh, TNF death inh, Tb hexokinase, RBBP9 inh)
Cc1ccn2c(Nc3ccc4c(c3)OCO4)c(-c3ccc(O)cc3)nc2c1	RBBP9 inh 17.4, PfM18AAP inh 31.1 | RBBP9 inh conf 27.8
CC1=NNC(=O)C1C(c1cccc(O)c1)C(C#N)C#N (stereo unspecified)	none
O=C1C(CSCc2ccccc2)NC(=S)N1c1ccccc1 (stereo unspecified)	RBBP9 inh 29.9 | RBBP9 inh conf 19.6
COc1ccc(-c2cc(O)cc(O)c2)cc1	RBBP9 inh 34.8 | RBBP9 inh conf inactive
COc1ccc(OC)c(NC(=O)c2cccnc2Sc2ccccc2)c1	none
CC(C)CC(=O)Nc1ccc(C(=O)COC(=O)C2CCC2)cc1	none (no result: zVAD death inh, TNF death inh, Tb hexokinase, RBBP9 inh)
O=C(O)CC1NC(=S)N(c2ccccc2)C1=O (stereo unspecified)	none
COc1ccc(-c2[nH]c(-c3ccccc3)nc2SCC(=O)Nc2nccs2)cc1	RBBP9 inh 25.6 | RBBP9 inh conf inactive
c1coc(-c2nc(-c3ccco3)c(-c3ccco3)nc2-c2ccco2)c1	RBBP9 inh 25.9, PfM18AAP inh 59.8 (no result: Hep lipid drop) | RBBP9 inh conf 18.6
Cc1cccc(C=Nc2ccc3c(c2)oc2ccccc23)c1O	none
COc1ccc(Cl)cc1NC(=O)c1sc2nc(C)nc(N3CCOCC3)c2c1C	none (no result: zVAD death inh, TNF death inh, Tb hexokinase, RBBP9 inh)
CCOc1ccccc1NC(=O)CSc1nnc2ccc(-c3cccnc3)nn12	RBBP9 inh 15.3 | RBBP9 inh conf inactive
CCC1(CC)Cc2ccccc2C(C2=C(O)CC(C)(C)CC2=O)=N1	none (no result: Hep lipid drop)
O=C(Oc1cccc([N+](=O)[O-])c1)N1CCCCC1	RBBP9 inh 16.4 | RBBP9 inh conf inactive
O=C(Nc1nnc(C2=COCCO2)o1)c1ccc(Cc2ccccc2)cc1	RBBP9 inh 17.5 | RBBP9 inh conf inactive
CC1OC(OCC2OC(Oc3c(-c4ccc(O)cc4)oc4cc(O)cc(O)c4c3=O)C(O)C(O)C2O)C(O)C(O)C1O (stereo unspecified)	none
Cc1cnc([N+](=O)[O-])n1CCOC(=O)NC(=O)c1ccc(C(F)(F)F)cc1	none
CCOc1ccc(S(=O)(=O)N(C(=O)c2ccco2)c2cc3sc(=O)oc3c3ccccc23)cc1	RBBP9 inh 30.3 | RBBP9 inh conf inactive
N#Cc1ncc(C(F)(F)F)cc1Sc1ccc(N)cc1	RBBP9 inh 18.6 | RBBP9 inh conf inactive
CSCC[C@H](NC(=O)N1CCn2c1nc1ccccc12)C(=O)NCc1ccc(F)cc1	none (no result: zVAD death inh, TNF death inh, Tb hexokinase, RBBP9 inh)
CCN(CC)C(=O)C(=O)c1cccn1-c1ccccc1C#N	RBBP9 inh 20.7 | RBBP9 inh conf inactive
CCC(=O)Oc1ccc(C/C(=N\O)c2ccc(O)cc2O)o1	RBBP9 inh 30.6 | RBBP9 inh conf 51.8
COc1cc2[nH]c(=S)nc(Nc3ccc(NC(C)=O)cc3)c2cc1OC	RBBP9 inh 29.1 | RBBP9 inh conf 51.7
COc1ccc(OC)c2c1C(=O)C(Cl)=C(Cl)C2=O	RBBP9 inh 78.8 | RBBP9 inh conf 81.4
COc1ccccc1OC(C)C(=O)N(Cc1ccco1)C1CCS(=O)(=O)C1 (stereo unspecified)	none (no result: zVAD death inh, TNF death inh, Tb hexokinase, RBBP9 inh)
COc1cc(/C=N/N=C(\N)c2nonc2N)ccc1O	none
CC(C)N1C/C(=C/c2cccnc2)C(=O)/C(=C/c2cccnc2)C1	none
CC(=O)N(c1ccc2oc(=O)sc2c1)S(=O)(=O)c1ccccc1	RBBP9 inh 17.3, PfM18AAP inh 28.6 (no result: Hep lipid drop) | RBBP9 inh conf inactive
CCOc1ccc(C(=O)CN2CCN(S(=O)(=O)c3ccc(OC)cc3)CC2)cc1	none
CCc1ccc(C2NC(=S)NC3=C2C(=O)CC(C)(C)C3)cc1 (stereo unspecified)	none
Cc1cnc([N+](=O)[O-])n1CCOC(=O)NC(=O)c1ccccc1Cl	RBBP9 inh 14.5 | RBBP9 inh conf inactive
CCOC(=O)N1CCC(N2C(=O)c3ccc(C(=O)Nc4cccc(OC)c4)cc3C2=O)CC1	none (no result: zVAD death inh, TNF death inh, Tb hexokinase, RBBP9 inh)
COc1ccc(S(=O)(=O)N(C(=O)c2ccco2)c2cc3sc(=O)oc3c3ccccc23)cc1	RBBP9 inh 28.9 | RBBP9 inh conf inactive
CC(C)(C)C1CCC(=NNC(=O)C(=O)NC2CCCCC2)CC1 (stereo unspecified)	none
COc1cc(/C=N/NC(=O)CSc2ccccn2)ccc1O	none
FC(F)(F)c1ccc(-c2nnc(-c3ccccn3)c(-c3ccccn3)n2)nc1	RBBP9 inh 17.1 | RBBP9 inh conf inactive
CCCC[n+]1ccn(-c2nc3ccccc3nc2[N-]S(=O)(=O)c2cccs2)c1	none
COc1cc(C2C(C(=O)OC(C)C)=C(C)Nc3[nH]c(=O)[nH]c(=O)c32)ccc1O (stereo unspecified)	RBBP9 inh 17.1 (no result: Hep lipid drop) | RBBP9 inh conf inactive
Oc1ccc(Br)cc1/C=N/N1CCCCC1	none
CCOc1ccc(S(=O)(=O)Nc2nc3ccccc3nc2Nc2ccc(N3CCOCC3)cc2)cc1	RBBP9 inh 16.9 | RBBP9 inh conf inactive
O=C(/C=N/O)Nc1ccc2sc3ccccc3c2c1	RBBP9 inh 53.2 | RBBP9 inh conf 71.9
O=C(COc1ccccc1Cl)Nc1ccc(NC(=O)c2ccco2)cc1	none (no result: zVAD death inh, TNF death inh, Tb hexokinase, RBBP9 inh)
Cc1[nH]c2ccccc2c1C(=O)COC(=O)c1ccc[n+]([O-])c1	RBBP9 inh 15.8 | RBBP9 inh conf inactive
Cc1ccc(S(=O)(=O)N(C(=O)c2ccco2)c2cc3sc(=O)oc3c3ccccc23)cc1	RBBP9 inh 40.0 | RBBP9 inh conf inactive
CC1=NNC(=O)C1C(c1ccc(Cl)cc1)C(C#N)C#N (stereo unspecified)	RBBP9 inh 21.8 | RBBP9 inh conf inactive
C=CCOc1ccc(CNc2ccc3[nH]c(=O)[nH]c3c2)cc1OCC	RBBP9 inh 17.6 | RBBP9 inh conf 14.4
CCCOc1ccc(/C=N/NC(=O)CSc2ccccn2)cc1OC	RBBP9 inh 16.9 | RBBP9 inh conf inactive
COc1ccc(CN2CCNC(=O)C2CC(=O)NCCc2c[nH]c3ccccc23)c(OC)c1 (stereo unspecified)	none
COc1ccc2c(c1)Sc1ccccc1N2	RBBP9 inh 15.9 | RBBP9 inh conf 29.6
O=C1CCC(=O)N1CNc1ccccn1	none
O=C(COC(=O)/C=C/c1ccc(Cl)cc1)NCCc1ccccc1	RBBP9 inh 16.6 | RBBP9 inh conf inactive
